Data set [1] can be described thus: 1-Octanol-sodium phosphate buffer partition coefficient, log P of the compound at pH 7.4 after 4 mins. The format is physicochemical. Summed up:
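Radiolabelled compound added to 3 g 1-octanol and 3 g NaH2PO4 buffer, pH 7.4. Mixture vortexed 1 min and centrifuged 3 min. Octanol layer removed and partition repeated two more times. log P taken from the ratio of counts/mL in octanol vs buffer after the third partition.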

A further data set has as its system Liver. Kind of data set: Biodistribution in Sprague-Dawley rat liver at 30 uCi, iv measured after 30 mins by gamma counting. The format is ADME, organism-based. Particulars: in vivo, 0.5 h. Put shortly: (§1)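 Normal male Sprague-Dawley rats (n = 3) received 30 μCi of the 18F tracer iv per rat and were sacrificed at 30 min. Organs removed, weighed and gamma counted. Striatum, hippocampus, cerebellum, cortex and hypothalamus dissected and counted separately. %dose/g calculated against diluted aliquots of the injected dose; mean ± S.D. of 3 rats.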

Another data set has as its system Striatum. As to the kind of experiment: Biodistribution in Sprague-Dawley rat striatum at 30 uCi, iv measured after 30 mins by gamma counting. The format is ADME, organism-based. Conditions: in vivo, 0.5 h. Put shortly: as §1
The next data set relates to Lung. Kind of data set: Biodistribution in Sprague-Dawley rat lung at 30 uCi, iv measured after 30 mins by gamma counting. Format: ADME, organism-based. Conditions: in vivo, 0.5 h. Put shortly:
as §1

In another data set the test system is Blood. As to the kind of experiment: Biodistribution in Sprague-Dawley rat blood at 30 uCi, iv measured after 30 mins by gamma counting. Format: ADME, organism-based. Conditions: in vivo, 0.5 h. Summed up:
as §1

The subject of another data set is Hypothalamus. Kind of data set: Biodistribution in Sprague-Dawley rat hypothalamus at 30 uCi, iv measured after 30 mins by gamma counting. Format: ADME, organism-based. Particulars: in vivo, 0.5 h. Summed up:
as §1

For another data set, the system named is Hippocampus. As to the kind of experiment: Biodistribution in Sprague-Dawley rat hippocampus at 30 uCi, iv measured after 30 mins by gamma counting. Format: ADME, organism-based. Conditions: in vivo, 0.5 h. Summed up: as §1
Another data set relates to Brain. Kind of data set: Biodistribution in Sprague-Dawley rat brain at 30 uCi, iv measured after 30 mins by gamma counting. Format: ADME, organism-based. Particulars: in vivo, 0.5 h. Summed up: as §1
In a further data set the test system is Kidney. Kind of data set: Biodistribution in Sprague-Dawley rat kidney at 30 uCi, iv measured after 30 mins by gamma counting. Particulars: in vivo, 0.5 h. Format: ADME, organism-based. Summed up:
as §1

The test system of data set [2] is Nucleic Acid. As to the kind of experiment: Ratio of drug uptake in striatum to cerebellum of Sprague-Dawley rat at 30 uCi, iv measured after 30 mins by gamma counting. Particulars: in vivo, 0.5 h. Format: ADME, organism-based. Put shortly: (§2)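 Male Sprague-Dawley rats (n = 3) received 30 μCi of the 18F tracer iv and were dissected at 30 min. Brain regions gamma counted as %dose/g against injected-dose aliquots. Regional uptake expressed as a ratio to cerebellum uptake.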

The next data set deals with Cortex. As to the kind of experiment: Biodistribution in Sprague-Dawley rat cortex at 30 uCi, iv measured after 30 mins by gamma counting. The format is ADME, organism-based. Particulars: in vivo, 0.5 h. Put shortly:
as §1

In the next data set the test system is Muscle tissue. Kind of data set: Biodistribution in Sprague-Dawley rat muscle at 30 uCi, iv measured after 30 mins by gamma counting. Particulars: in vivo, 0.5 h. The format is ADME, organism-based. Put shortly: as §1
For the next data set, the system named is Heart. Kind of data set: Biodistribution in Sprague-Dawley rat heart at 30 uCi, iv measured after 30 mins by gamma counting. The format is ADME, organism-based. Particulars: in vivo, 0.5 h. Summed up:
as §1

Data set [3] concerns Nucleic Acid. As to the kind of experiment: Ratio of drug uptake in hippocampus to cerebellum of Sprague-Dawley rat at 30 uCi, iv measured after 30 mins by gamma counting. The format is ADME, organism-based. Conditions: in vivo, 0.5 h. Summed up:
as §2

The next data set relates to Cerebellum. As to the kind of experiment: Biodistribution in Sprague-Dawley rat cerebellum at 30 uCi, iv measured after 30 mins by gamma counting. Format: ADME, organism-based. Particulars: in vivo, 0.5 h. Summed up: as §1
The next data set relates to Bone. As to the kind of experiment: Biodistribution in Sprague-Dawley rat bone at 30 uCi, iv measured after 30 mins by gamma counting. The format is ADME, organism-based, Bone element. Particulars: in vivo, 0.5 h. Summed up: as §1
The target in data set [4] is T1, Sodium-dependent dopamine transporter (Homo sapiens, UniProt Q01959). Kind of data set: Displacement of [125I]IPT from DAT overexpressed in LLC-PK1 cell membrane by competitive binding assay. On the technique in general: Loss of bound radioactivity is the signal in a displacement assay; it reports binding, not function.
T1 sequence (Q01959 whole entry): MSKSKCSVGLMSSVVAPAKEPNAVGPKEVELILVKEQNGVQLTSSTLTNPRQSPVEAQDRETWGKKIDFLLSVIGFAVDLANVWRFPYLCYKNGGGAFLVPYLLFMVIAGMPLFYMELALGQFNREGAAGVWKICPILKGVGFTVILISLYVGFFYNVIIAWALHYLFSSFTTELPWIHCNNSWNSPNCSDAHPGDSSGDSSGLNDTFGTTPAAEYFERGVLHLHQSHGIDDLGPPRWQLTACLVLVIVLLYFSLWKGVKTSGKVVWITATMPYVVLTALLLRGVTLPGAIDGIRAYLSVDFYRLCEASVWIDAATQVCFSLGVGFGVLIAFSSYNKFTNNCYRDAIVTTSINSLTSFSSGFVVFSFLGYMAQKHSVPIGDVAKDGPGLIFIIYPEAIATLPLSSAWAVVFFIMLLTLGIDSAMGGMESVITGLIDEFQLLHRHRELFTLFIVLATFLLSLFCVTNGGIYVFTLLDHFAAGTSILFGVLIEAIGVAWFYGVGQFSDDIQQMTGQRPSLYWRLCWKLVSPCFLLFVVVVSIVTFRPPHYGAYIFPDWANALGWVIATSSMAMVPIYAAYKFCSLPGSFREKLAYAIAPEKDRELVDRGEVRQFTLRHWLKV
Data set [5] concerns the target T1, Sodium-dependent dopamine transporter. As to the kind of experiment: Binding affinity to DAT.

In general, logD refers to lipophilicity at a set pH, counting ionised and neutral species. High values mean a more lipophilic compound, low ones a more hydrophilic compound. A word on the Ki: it is the equilibrium dissociation constant of an inhibitor or competing ligand from its target. Usually Kd stands for the equilibrium constant for the complex coming apart. A high value points to weaker binding.

As for `CN(CC[18F])C[C@H]1[C@@H](c2ccc(Cl)cc2)C[C@@H]2CC[C@H]1N2C`, the logD at 4 min in data set [1] came to 1.52. The Drug uptake is given as 3.01 % ID/g in the data set with Liver; 1.07 % ID/g in the data set with Striatum; 5.93 % ID/g in the data set with Lung; 0.1 % ID/g in the data set on Blood; 0.82 % ID/g in the data set on Hypothalamus; 0.79 % ID/g in the data set on Hippocampus. Also, the Drug uptake with Brain turned out to be 0.72 % ID/g; with Kidney it was 3.65 % ID/g; with Cortex, 0.91 % ID/g; in the data set with Muscle tissue it was 0.27 % ID/g; with Heart, 0.8 % ID/g; with Cerebellum, 0.65 % ID/g. The compound also displayed a Drug uptake with Bone of 0.43 % ID/g. The Ratio in the data set on Nucleic Acid [2] is listed as 1.63; with Nucleic Acid [3] it was 1.21. The compound further came in with a Ki in data set [4] of 3.79 nM.

In data set [1], `CN(CCC[18F])C[C@H]1[C@@H](c2ccc(Cl)cc2)C[C@@H]2CC[C@H]1N2C` gave a logD at 4 min of 1.72. The Drug uptake is listed as 2.08 % ID/g in the data set on Liver; 0.63 % ID/g in the data set on Striatum; 11.5 % ID/g in the data set with Lung; 0.1 % ID/g in the data set with Blood; 0.63 % ID/g in the data set on Hypothalamus; 0.54 % ID/g in the data set on Hippocampus. Besides, the Drug uptake with Brain is 0.52 % ID/g; in the data set on Kidney it was 4.63 % ID/g; with Cortex, 0.68 % ID/g; with Muscle tissue, 0.22 % ID/g; in the data set with Heart, 1.56 % ID/g; with Cerebellum, 0.66 % ID/g. In addition, in the data set with Bone, the Drug uptake came out at 0.5 % ID/g. Also, the Ratio is 0.94 in the data set on Nucleic Acid [2] and 0.8 in the data set with Nucleic Acid [3]. In data set [4], this compound registered a Ki of 2.64 nM.

For the compound `CN(CCOCC[18F])C[C@H]1[C@@H](c2ccc(Cl)cc2)C[C@@H]2CC[C@H]1N2C`, the affinity in data set [4], expressed as Ki, was 4.63 nM.

With `CN(C)C(=O)[C@H]1[C@@H](c2ccc(Cl)cc2)C[C@@H]2CC[C@H]1N2CC[18F]`, in data set [1], the logD at 4 min is -0.11. Besides, in data set [4], the Ki is 699 nM.

For the compound `CN(C)C(=O)[C@H]1[C@@H](c2ccc(Cl)cc2)C[C@@H]2CC[C@H]1N2CCC[18F]`, in data set [1], the logD at 4 min was -0.07. In addition, the affinity in [4] corresponds to a Ki of 135 nM.

Compound `CN(C)C[C@H]1[C@@H](c2ccc(Cl)cc2)C[C@@H]2CC[C@H]1N2CC[18F]` registered a logD at 4 min in data set [1] of 1.88. Moreover, in data set [4], the Ki came out at 18.3 nM.

In the case of `CN(C)C[C@H]1[C@@H](c2ccc(Cl)cc2)C[C@@H]2CC[C@H]1N2CCC[18F]`, the logD at 4 min in data set [1] was found to be 1.98. In addition, the Drug uptake in the data set with Liver came to 0.86 % ID/g; with Striatum it was 0.49 % ID/g; with Lung, 5.58 % ID/g; in the data set on Blood, 0.14 % ID/g; in the data set on Hypothalamus, 0.43 % ID/g; in the data set on Hippocampus, 0.44 % ID/g. Moreover, the Drug uptake is 0.39 % ID/g with Brain; 2.08 % ID/g in the data set with Kidney; 0.52 % ID/g with Cortex; 0.3 % ID/g with Muscle tissue; 0.57 % ID/g in the data set on Heart; 0.44 % ID/g in the data set with Cerebellum. In the data set on Bone, this compound showed a Drug uptake of 1.04 % ID/g. Further, the Ratio in the data set with Nucleic Acid [2] is on record as 1.1; in the data set with Nucleic Acid [3] it was 0.99. The compound also gave a Ki in data set [4] of 26.9 nM.

In data set [5], `COC(=O)[C@H]1[C@@H](c2ccc(Cl)cc2)C[C@@H]2CC[C@H]1N2C/C=C/[125I]` registered a Kd of 1.2 nM.

In the case of `Cc1ccc([C@H]2C[C@@H]3CC[C@H]([C@H]2C(=O)OCC[18F])N3C/C=C/I)cc1`, in [5], the Ki was found to be 12 nM.

The values above are taken from ChEMBL document CHEMBL2046339, “Synthesis and evaluation of novel tropane derivatives as potential PET imaging agents for the dopamine transporter” (Bioorg Med Chem Lett, 2012).
